Screening data as filed in PubChem.
VIM-2 inhibitor: blocks Pseudomonas aeruginosa VIM-2 metallo-beta-lactamase; purified VIM-2, nitrocefin hydrolysis, epi-absorbance fluorescence; inhibition, % at 5.6 µM; 290,000 tested, 0.89% active;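 active = inhibition above the mean of all tested compounds plus 3 SD, cutoff set per screening run, cut at about 7.5% in these data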;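 note: red hydrolysis product quenches plate fluorescence so inhibitors raise well fluorescence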
IMP-1 inh: blocks Pseudomonas aeruginosa IMP-1 metallo-beta-lactamase; purified IMP-1, nitrocefin hydrolysis, epi-absorbance fluorescence; 290,000 tested, 0.45% active; AID 1556; inhibition, % at 5.6 µM;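 active = inhibition above the mean plus 3 SD of all compounds in the same screening run, cut at about 4.5% in these data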
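System: purified IMP-1; amount: IMP-1 0.2 nM before substrate addition; compound: single dose, 5.6 µM; times: 25 °C, 15 min preincubation, 25 min reaction; signal: Epi-absorbance via hydrolysed-nitrocefin quenching of white-plate fluorescence, 480/530 nm, EDTA stop; benchmarks: DMSO with and without IMP-1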
Yeast superoxide: yeast age-related superoxide inhibition as caloric restriction mimetic; S. cerevisiae aged cells, superoxide DHE fluorescence; hits give low values; 330,000 tested, 0.18% active; superoxide response (% of plate mean), % at 10 µM;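 active = superoxide response under a set limit, about three screen SD below normal, cut at about 65% in these data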;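 note: yeast aged for seven days with compound at 30 °C before DHE staining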
PHOSPHO1 block: inhibitors of human PHOSPHO1 phosphatase; 290,000 tested, 1.1% active; Q8TCT1; recombinant PHOSPHO1, absorbance phosphatase assay; inhibition, % at 13.3 µM; in the data active = inhibition above about 60%
Target sequence (Q8TCT1 whole entry, looked up): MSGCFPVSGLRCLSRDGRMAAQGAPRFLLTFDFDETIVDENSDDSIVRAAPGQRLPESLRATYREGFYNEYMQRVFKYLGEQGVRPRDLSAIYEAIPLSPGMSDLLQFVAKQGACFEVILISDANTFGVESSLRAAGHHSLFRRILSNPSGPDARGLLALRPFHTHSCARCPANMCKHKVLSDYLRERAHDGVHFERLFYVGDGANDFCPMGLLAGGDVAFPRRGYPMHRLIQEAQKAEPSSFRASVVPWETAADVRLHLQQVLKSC
PvdQ inh: blocks Pseudomonas aeruginosa PvdQ acylase activity | purified PvdQ acylase, fluorescence plate reader | 340,000 tested, 0.063% active | inhibition, % at 10 µM | AID 488965; in the data active = inhibition above about 30%, passing the limit was not always enough
Hits are given with their value; 0 = inactive; - = no result given. This is a sample that favours compounds with a hit; in the whole collection about 2.2% have one here.

SMILES	VIM-2 inhibitor	IMP-1 inh	Yeast superoxide	PHOSPHO1 block	PvdQ inh
O=C(NNC(=S)Nc1ccc(F)cc1)c1ccccc1OC(F)F	0	0	0	88	0
COc1ccc(-c2cc(C(=O)N3CCCCCC3)c3ccccc3n2)cc1	-	-	-	-	0
COc1ccc(C2C(C(C)=O)=C(C)N=c3s/c(=C\c4ccc5c(c4)OCO5)c(=O)n32)c(OC)c1 (stereo not drawn)	0	0	0	-	0
COc1ccc(-c2cc(OC(=O)c3ccc(F)cc3)c3c(C)oc(C)c3c(=O)c2)cc1	0	4.9	0	0	-
Cc1cc(-c2n[nH]c(=S)n2Cc2ccco2)n(C)n1	0	0	0	0	0
Cc1ccc(NC(=O)CCCN2C(=O)/C(=C/C=C/c3ccccc3)SC2=S)cc1	0	7.2	0	0	0
Cc1cc(C)n2nc(C(=O)OCC(=O)N3C(C)CCCC3C)nc2n1 (stereo not drawn)	-	-	0	-	0
CC(C)[C@H](NS(=O)(=O)c1cccc(C(F)(F)F)c1)C(=O)OCC(=O)NC(=O)NCc1ccco1	-	-	0	-	0
CCC1C(=O)NCCN1C(=O)c1cccc(OC2CCN(S(=O)(=O)N(C)C)CC2)c1 (stereo not drawn)	0	0	0	64	0
Cc1cc(NS(=O)(=O)c2ccc(NC(=O)CSc3nc4ncc(Br)cc4[nH]3)cc2)nc(C)n1	0	0	0	72.2	0
CS(=O)(=O)N(CC(=O)N1CCN(c2ccccc2)CC1)c1cccc(Br)c1	0	0	0	98.4	0
Cc1cccc(NC(=O)c2cccc(N3C(=O)CCC3=O)c2)c1	0	0	0	-	0
Nn1c(SCc2ccc([N+](=O)[O-])cc2)nc2ccccc2c1=O	0	7.6	0	0	0
COC(=O)c1ccc(CC(=O)c2ccc(O)cc2O)o1	0	0	0	63.7	0
O=C(Oc1c(Br)cc(C(=S)N2CCOCC2)cc1Br)c1ccc(Cl)cc1	0	0	0	95.9	0
CCn1c(COc2cccc(C)c2)nnc1SCC(=O)CC(=O)Nc1ccccc1OC	0	0	0	93	0
O=C(Cc1ccc(-c2ccccc2)cc1)Nc1ncccc1O	0	33	0	0	0
O=C(Nc1ccc(Cl)cc1)N(Cc1nnc2n1CCCCC2)c1ccccc1	0	5.4	0	0	0
COC(=O)C1=C(N)Oc2cc(N(C)C)ccc2C1c1ccccc1OC (stereo not drawn)	0	7.5	0	0	0
O=C1CSC2(CCCCC2)N1CCO	0	5.6	0	0	0
CC(=O)c1sc(NCc2ccccc2)nc1C	0	28	0	0	0
CCN(CC)CCCNC(=O)c1cc(Cl)c(NC(=O)C2=C(C)OCCS2)cc1OC	11	0	0	0	0
COc1ccc(S(=O)(=O)N2CCC(C(=O)Oc3ccc(C)cc3)CC2)cc1OC	-	-	0	-	0
Cc1ccccc1CN(C)CC(=O)NC(C)CCc1ccccc1 (stereo not drawn)	0	0	0	0	0
CCOC(=O)c1cnc2c(C)c(Cl)ccc2c1N1CCOCC1	0	0	0	0	0
SMILES	VIM-2 inhibitor	IMP-1 inh	Yeast superoxide	PHOSPHO1 block	PvdQ inh
CCSc1ccc2cc(OC)ccc2[n+]1CC	0	0	0	0	0
Cc1cc(C)n2nc(-c3sccc3-n3cccc3)cc2n1	0	0	0	62.0	0
CSCC[C@H](NC(=O)OC(C)(C)C)c1nnc(SCc2cccc(F)c2)o1	0	0	0	73.8	0
O=C(N/N=C/c1ccoc1)c1cccc(OC(F)(F)C(F)F)c1	-	-	0	-	0
COC(Cc1n[nH]c(=S)n1-c1ccccc1)OC	0	0	0	79	0
CCCC(C(=O)Nc1ccc2c(C)cc(=O)oc2c1)c1ccccc1 (stereo not drawn)	0	0	0	0	0
Cc1c(NC(=O)c2cccnc2Cl)c(=O)n(-c2ccccc2)n1C	0	7.0	0	0	0
COc1ccc(C2CC(c3ccc(Cl)cc3Cl)Nc3nc(N)nn32)cc1 (stereo not drawn)	0	0	0	70	0
CCc1[nH]nc(C(=O)N2CCCC(N3CCN(c4ccccc4C)CC3)C2)c1C (stereo not drawn)	0	0	0	0	0
CN(CC(=O)Nc1cccc(F)c1)C(=O)CN1C(=O)C2CCCCC2C1=O (stereo not drawn)	-	-	0	-	0
O=C(O)C1=C[C@@H](c2csc3ccccc23)C[C@@H](OCCCCO)O1	0	0	-	0	0
Cc1ccc(/C=N/c2sc3c(c2C#N)CCCCC3)o1	0	0	0	61	0
Cc1nnc2sc(SCC(=O)N3CCC(C)CC3)nn2c1=O	0	0	0	65.8	0
Cc1ccc(NC(=O)CN2C(=O)C(=O)N(C3CCCC3)C2=O)c(Cl)c1	-	-	0	-	0
Cc1ccc(Nc2nc(-c3c(C)nc4ncccn34)cs2)cc1	0	0	0	0	0
CNC(C)C#Cc1ccc2c(=O)c3cc(C)c(C)cc3oc2c1 (stereo not drawn)	-	-	0	-	0
CC(=O)Nc1ccc(CCCCc2ccc(NC(C)=O)cc2)cc1	-	-	-	-	0
COc1ccc(CCNC(=O)c2cc3c(=O)n4ccccc4nc3n(Cc3ccco3)c2=N)cc1OC	8.1	0	0	0	0
CCCc1cc(=O)[nH]c(SCC(=O)NC2(C#N)CCCCC2)n1	-	-	0	-	0
Cc1cc2c(cc3c(=O)n(CC(=O)NCCCN4CC(C)CC(C)C4)ncn32)s1 (stereo not drawn)	0	0	0	69.0	0
Fc1ccc(-c2n[nH]c(=S)n2Cc2ccccc2)cc1	0	0	0	0	0
O=S(=O)(c1ccc(Cl)cc1)N1CCC2(CC1)CO2	0	0	0	0	0
CCn1ccc(C(=O)Nc2ccc3c(c2)CCC3)n1	0	0	0	0	0
Cn1c(=O)[nH]c(=O)c2c1nc(NCCCn1ccnc1)n2Cc1ccccc1	0	0	0	0	0
Cc1cccc(OCC(=O)Nc2ccc3c(c2)nc(CCN2CCN(c4ccccn4)CC2)n3C)c1	0	0	0	0	0
SMILES	VIM-2 inhibitor	IMP-1 inh	Yeast superoxide	PHOSPHO1 block	PvdQ inh
CC(CCc1ccccc1)NC(=O)/C=C/c1ccc(F)cc1 (stereo not drawn)	0	0	0	0	-
S=c1[nH]nc(-c2cc(-c3ccco3)[nH]n2)n1-c1ccccc1Cl	0	0	0	86	0
O=C(Nc1ccc(CN2CCCCC2)cc1)Nc1ccc(Br)cc1Cl	0	0	0	0	0
O=c1[nH]c(CN2CCc3ccccc32)nc2scc(-c3cccs3)c12	0	0	0	64	0
CNC(=S)NN=C(C)CCCC(C)=NNC(=S)NC	-	-	-	-	0
Cc1oc(-c2cccs2)nc1CNC[C@H]1O[C@@H](n2cnc3c(N)ncnc32)[C@H](O)[C@@H]1O	-	-	0	-	0
COc1ccc(S(=O)(=O)N(C(=O)C(C)C)c2ccc3oc(=O)sc3c2)cc1	0	0	0	97	0
CCCc1cc(=O)oc2cc(OCC(=O)NCCCn3ccnc3)ccc12	9.0	0	0	0	0
O=c1nc(N2CCCC2)nc(N2CCCC2)[nH]1	0	0	0	0	0
O=[N+]([O-])c1ccc(Sc2ccccc2Cl)nc1	0	0	0	96.9	64.5
